# Assays:
# Human betaherpesvirus 5 [1] = assay: Antiviral activity against human cytomegalovirus C8914-6 harboring UL97 I244V, L595F and UL54 L501F mutant gene infected in HFF after 8 to 10 days by plaque reduction assay; assay type: functional, organism-based; details: Human betaherpesvirus 5, C8914-6
# How it was run: (§1)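 Plaque reduction in confluent HFF with six serial dilutions (top 100 μM) and no immunoglobulin added. Virus was adsorbed 1 h on triplicate wells. Cells were incubated 8 days, stained with 0.017% neutral red in PBS, and plaques counted. EC50 is the concentration reducing plaque number by 50%.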
# [2] = Selectivity index, ratio of CC50 for HFF to EC50 for VZV Ellan infected in HFF
# Human betaherpesvirus 5 [3] = assay: Antiviral activity against human cytomegalovirus 759D100 harboring deletion mutation in UL97 gene and UL54 A987G mutant gene infected in HFF after 8 to 10 days by plaque reduction assay; assay type: functional, organism-based; details: Human betaherpesvirus 5, 759D100; how it was run: as §1
# Human alphaherpesvirus 1 [4] = assay: Antiviral activity against HSV1 E377 infected in HFF after 3 days by plaque reduction assay; assay type: functional, organism-based; details: Human alphaherpesvirus 1, E377, 72 h
# How it was run: (§2)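 Confluent HFF monolayers (passage <10) were infected in triplicate wells at 20–30 plaques per well, with 1 h adsorption and rocking every 15 min. Six serial dilutions (top 100 μM) were made in MEM with 2% FBS and pooled human immunoglobulin. Cells were incubated 3 days and stained with crystal violet. Plaques were counted, and EC50 was interpolated from plaque reduction.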
# [5] = Cytotoxicity against HFF after 3 days by MTS assay; assay type: cell-based; details: human, HFF cells
# Human gammaherpesvirus 8 = assay: Antiviral activity against Human herpesvirus 8 infected in human BCBL1 cells assessed as inhibition of viral replication after 7 days; assay type: functional, organism-based; details: Human gammaherpesvirus 8, BCBL1, 168 h
# How it was run: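 BCBL1 cells in RPMI 1640 with 10% FBS, compound diluted in triplicate wells with a top concentration of 100 μM. Lytic infection was induced with phorbol 12-myristate 13-acetate at 100 ng/ml final. After 7 days at 37°C in humidified CO2, viral DNA in total DNA was measured by TaqMan qPCR. EC50 was taken as 50% reduction of viral DNA.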
# [6] = Cytotoxicity against human Akata cells after 3 days by MTS assay; assay type: cell-based
# How it was run: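 Akata cells were plated as for the EBV assay but not induced with anti-IgG. Viability was read at the same time as the antiviral endpoint: MTS was added, plates incubated 4 h at 37°C, and formazan absorbance read at 490 nm. Medium-only control wells were included. CC50 was the concentration reducing viable cells by 50%.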
# Human betaherpesvirus 5 [7] = assay: Antiviral activity against human cytomegalovirus 1117 harboring UL54 K513N mutant gene infected in HFF after 8 to 10 days by plaque reduction assay; assay type: functional, organism-based; details: Human betaherpesvirus 5, 1117; how it was run: as §1
# Human alphaherpesvirus 2 [8] = assay: Selectivity ratio of EC50 for 4'-thioIDU-resistant HSV2 infected in HFF to EC50 for HSV2 MS infected in HFF; assay type: functional
# Human alphaherpesvirus 2 [9] = assay: Antiviral activity against HSV2 infected in BALB/c mouse assessed mean time to virus-induced death at […], po BID administered 72 hrs post infection; assay type: functional
# Human betaherpesvirus 5 [10] = assay: Antiviral activity against human cytomegalovirus RC314 harboring UL97 K355M mutant gene infected in HFF after 8 to 10 days by plaque reduction assay; assay type: functional, organism-based; details: Human betaherpesvirus 5, RC314; how it was run: as §1
# Human alphaherpesvirus 2 [11] = assay: Antiviral activity against HSV2 infected in BALB/c mouse assessed mean time to virus-induced death at 10 mg/kg, po BID administered 48 hrs post infection; assay type: functional
# Human alphaherpesvirus 2 [12] = assay: Antiviral activity against HSV2 infected in BALB/c mouse assessed as virus-induced mortality rate at 30 mg/kg, po BID administered 48 hrs post infection; assay type: functional
# [13] = Selectivity index, ratio of CC50 for human HSB2 cells to EC50 for Human herpesvirus 6 GS infected in human HSB2 cells; assay type: toxicity, cell-based; details: read-out: Ratio CC50/EC50
# Human alphaherpesvirus 2 [14] = assay: Antiviral activity against HSV2 infected in BALB/c mouse assessed as virus-induced mortality rate at 30 mg/kg, po BID administered 72 hrs post infection; assay type: functional
# [15] = Cytotoxicity against human HSB2 cells after 3 days by MTS assay; assay type: cell-based, CCRF-HSB-2
# Human alphaherpesvirus 1 [16] = assay: Antiviral activity against HSV1 SC16-S1 harboring TK A265T/C336Y mutant gene infected in HFF after 3 days by plaque reduction assay; assay type: functional, organism-based; details: Human alphaherpesvirus 1, SC16-S1, 72 h; how it was run: as §2
# Human alphaherpesvirus 2 [17] = assay: Antiviral activity against HSV2 13077 harboring TK R223H mutant gene infected in HFF after 3 days by plaque reduction assay; assay type: functional, organism-based; details: Human alphaherpesvirus 2, 13077, 72 h; how it was run: as §2
# Human alphaherpesvirus 2 [18] = assay: Antiviral activity against HSV2 harboring frameshift mutation in TK infected in HFF after 3 days by plaque reduction assay; assay type: functional, organism-based; details: Human alphaherpesvirus 2, 72 h; how it was run: as §2
# Human alphaherpesvirus 2 [19] = assay: Antiviral activity against HSV2 infected in BALB/c mouse assessed as virus-induced mortality rate at 10 mg/kg, po BID administered 24 hrs post infection; assay type: functional
# Human alphaherpesvirus 2 [20] = assay: Antiviral activity against HSV2 infected in BALB/c mouse assessed as virus-induced mortality rate at 10 mg/kg, po BID administered 72 hrs post infection; assay type: functional
# [21] = Selectivity index, ratio of CC50 for HFF to EC50 for human cytomegalovirus AD169 infected in HFF
# [22] = Selectivity index, ratio of CC50 for HFF to EC50 for HSV2 MS infected in HFF
# Human alphaherpesvirus 1 [23] = assay: Antiviral activity against HSV1 PAA5 harboring polymerase R842S mutant gene infected in HFF after 3 days by plaque reduction assay; assay type: functional, organism-based; details: Human alphaherpesvirus 1, PAA5, 72 h; how it was run: as §2
# Human alphaherpesvirus 2 [24] = assay: Antiviral activity against HSV2 MS infected in HFF after 3 days by plaque reduction assay; assay type: functional, organism-based; details: Human alphaherpesvirus 2, MS, 72 h
# How it was run: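 Confluent primary HFF monolayers (passage <10), triplicate wells, virus dosed at 20–30 plaques/well. Adsorption was 1 h with rocking every 15 min. Six serial dilutions, top 100 μM, were made in MEM with 2% FBS plus pooled human immunoglobulin. After 3 days, wells were stained with 0.1% crystal violet in 20% methanol and plaques counted microscopically. EC50 was interpolated.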
# Human alphaherpesvirus 2 [25] = assay: Antiviral activity against HSV2 12247 harboring TK C337Y mutant gene infected in HFF after 3 days by plaque reduction assay; assay type: functional, organism-based; details: Human alphaherpesvirus 2, 12247, 72 h; how it was run: as §2
# Human alphaherpesvirus 2 [26] = assay: Antiviral activity against HSV2 infected in BALB/c mouse assessed mean time to virus-induced death at […], po BID administered 48 hrs post infection; assay type: functional
# [27] = Selectivity index, ratio of CC50 for human BCBL1 cells to EC50 for Human herpesvirus 8 infected in human BCBL1 cells; assay type: toxicity, cell-based; details: read-out: Ratio CC50/EC50
# [28] = Selectivity index, ratio of CC50 for human Akata cells to EC50 for Epstein-Barr virus infected in human Akata cells; assay type: toxicity, cell-based; details: read-out: Ratio CC50/EC50
# Human alphaherpesvirus 2 [29] = assay: Antiviral activity against HSV2 infected in BALB/c mouse assessed mean time to virus-induced death at 10 mg/kg, po BID administered 72 hrs post infection; assay type: functional
# Human betaherpesvirus 5 [30] = assay: Antiviral activity against human cytomegalovirus VR4955 harboring UL54 T700A mutant gene infected in HFF after 8 to 10 days by plaque reduction assay; assay type: functional, organism-based; details: Human betaherpesvirus 5, VR4955; how it was run: as §1
# Human alphaherpesvirus 2 [31] = assay: Antiviral activity against HSV2 infected in BALB/c mouse assessed mean time to virus-induced death at 30 mg/kg, po BID administered 48 hrs post infection; assay type: functional
smiles,measurement,setting,value
O=c1[nH]c(=O)n([C@H]2C[C@H](O)[C@@H](CO)S2)cc1I,EC50,Human betaherpesvirus 5 [1],43 µM
same,Ratio CC50/EC50,[2],35
same,EC50,Human betaherpesvirus 5 [3],14 µM
same,EC50,Human alphaherpesvirus 1 [4],1.2 µM
same,CC50 at 72 h,[5],> 70 µM
same,EC50,Human gammaherpesvirus 8,> 4 µM
same,CC50 at 72 h,[6],0.68 µM
same,EC50,Human betaherpesvirus 5 [7],4.4 µM
same,Ratio EC50,Human alphaherpesvirus 2 [8],108
same,Time,Human alphaherpesvirus 2 [9],10 days
same,EC50,Human betaherpesvirus 5 [10],6.5 µM
same,Time,Human alphaherpesvirus 2 [11],10.4 days
same,Activity,Human alphaherpesvirus 2 [12],100%
same,selectivity ratio,[13],1
same,Activity,Human alphaherpesvirus 2 [14],100%
same,CC50 at 72 h,[15],> 100 µM
same,EC50,Human alphaherpesvirus 1 [16],> 444 µM
same,EC50,Human alphaherpesvirus 2 [17],> 343 µM
same,EC50,Human alphaherpesvirus 2 [18],77 µM
same,Activity,Human alphaherpesvirus 2 [19],67%
same,Activity,Human alphaherpesvirus 2 [20],73%
same,Ratio CC50/EC50,[21],>17
same,Ratio CC50/EC50,[22],> 140
same,EC50,Human alphaherpesvirus 1 [23],28 µM
same,EC50,Human alphaherpesvirus 2 [24],0.45 µM
same,EC50,Human alphaherpesvirus 2 [25],> 444 µM
same,Time,Human alphaherpesvirus 2 [26],9.4 days
same,selectivity ratio,[27],< 3.6
same,selectivity ratio,[28],< 4.3
same,Time,Human alphaherpesvirus 2 [29],10.7 days
same,EC50,Human betaherpesvirus 5 [30],8 µM
same,Time,Human alphaherpesvirus 2 [31],12.8 days
